Several values for one entry are separate records, joined by “and”; a condition that tells them apart may be missing. Equal entries are not always repeated. Where two headings read alike, the source gives them in different places.
How the values were obtained:
A375 xenografts = assay: A375 xenograft tumor model; type: in vivo, NOD/SCID mice
Outline: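 A375 cells (3×10^6) were injected subcutaneously into the flanks of 6-week-old female NOD/SCID mice. At about 50 mm³, mice were randomised, n = 8 per group. Dosing was PLX4032 20 mg/kg/day and test compound 20 mg/kg every two days. Combination arms alternated test compound (20 mg/kg every four days) with PLX4032 (20 mg/kg every two days). Volume (a×b²×0.5) was measured every three days. Tumours were dissected and weighed. TGI compared volume change with vehicle.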

A375 (BRAF mutation) = assay: MTT cell viability assay, A375; type: cell-based, human
[1] = tested on: A2058 xenografts (intrinsic vemurafenib resistance); assay: A2058 xenograft tumor model; type: in vivo, NOD/SCID mice; conditions: 75 mg/kg/day, 24 doses in total
Outline: (§1)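 Female NOD/SCID mice, 6 weeks old, received 3×10^6 A375-R or A2058 cells subcutaneously in the flank. Treatment began at about 50 mm³ tumour volume, with 8 mice per randomised group. Doses were PLX4032 75 mg/kg/day and test compound 20 mg/kg every two days; combination arms alternated the two, each every two days. Tumour volume (a×b²×0.5) and body weight were recorded every three days. TGI used initial-to-final volume change versus vehicle.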

A375 cells [2] = assay: Colony formation assay, A375; type: cell-based, human; conditions: for inhibition of colony formation: 21 days
Outline: (§2)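 A375 or A375-R cells were grown in 24-well plates with treatment for 21 days, with drug-containing medium renewed every three days. Colonies were stained with 0.1% crystal violet in PBS. Dye was extracted with 20% acetic acid and absorbance read at 595 nm. Values are colony formation relative to control, n = 4.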

[3] = tested on: A375-R cells (acquired vemurafenib resistance); assay: MTT cell viability assay, A375-R; type: cell-based, human
A375-R cells [4] = assay: Apoptosis detection, A375-R; type: cell-based, human
Outline: (§3)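 Cells were seeded in 6-well plates and exposed to vehicle or test compound for 72 h. Apoptotic cells were scored by Annexin V-FITC plus propidium iodide double staining and flow cytometry.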

[5] = tested on: A375-R xenografts (acquired vemurafenib resistance); assay: A375-R xenograft tumor model; type: in vivo, NOD/SCID mice
Outline: as §1

metastatic melanoma = conditions: cited from earlier work
A375 cells [6] = assay: Apoptosis detection; type: cell-based, human; conditions: A375, 72 h
Outline: as §3

A375 cells [7] = assay: Cell cycle analysis, A375; type: cell-based, human; conditions: A375, 24 h
Outline: (§4)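 Cells were synchronised in medium with 1% FBS for 12 h, then given fresh 10% FBS medium with vehicle or test compound for 24 h. Adherent and floating cells were pooled, fixed overnight in ice-cold 70% ethanol at 4°C, and stained with propidium iodide/RNase A for 30 min at room temperature in the dark. Cells were then analysed by flow cytometry.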

A375-R cells [8] = assay: Cell cycle analysis, A375-R; type: cell-based, human
Outline: as §4

A375-R cells [9] = assay: Colony formation assay, A375-R; type: cell-based, human; conditions: 21 days
Outline: as §2

B16-F10 (NRAS mutation) = assay: MTT cell viability assay, B16-F10; type: cell-based; conditions: read-out: IC50, B16-F10 (NRAS mutation); 24 h treatment, mouse cell line
Outline: (§5)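 Cells were seeded in 96-well plates overnight, then exposed to test compound for 24 h at concentrations up to 10 μM. Growth was read by MTT as OD570. Viability was expressed relative to vehicle (0.5% DMSO) set as 100%, and IC50 was derived from this.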

[10] = tested on: Melanocyte (Normal cells); assay: MTT cell viability assay, normal melanocytes; type: cell-based; conditions: read-out: IC50, Melanocyte (Normal cells); 24 h treatment, human cells
Outline: as §5

A2058 (BRAF mutation) = assay: MTT cell viability assay, A2058; type: cell-based; conditions: read-out: IC50, A2058 (BRAF mutation); 24 h treatment, human cell line
Outline: as §5

SK-MEL-2 (NRAS mutation) = assay: MTT cell viability assay, SK-MEL-2; type: cell-based; conditions: read-out: IC50, SK-MEL-2 (NRAS mutation); 24 h treatment, human cell line
Outline: as §5

[11] = tested on: MeWo (No NRAS or BRAF mutation); assay: MTT cell viability assay, MeWo; type: cell-based; conditions: read-out: IC50, MeWo (No NRAS or BRAF mutation); 24 h treatment, human cell line
Outline: as §5

A375-R cells [12] = assay: ROS measurement, A375-R; type: cell-based, human; conditions: 5 µM, 2 h
A375 cells [13] = assay: ROS measurement, A375; type: cell-based, human; conditions: A375, 5 µM, 2 h
[14] = 20 mg/kg/day, 24 doses in total
[15] = read-out: IC50, A375 (BRAF mutation), 24 h treatment, human cell line
[16] = 20 mg/kg/every two days, 12 doses in total

| SMILES | IC50 (A375 (BRAF mutation); [15]) | IC50 (B16-F10 (NRAS mutation)) | IC50 [10] | IC50 (A2058 (BRAF mutation)) | IC50 (SK-MEL-2 (NRAS mutation)) | IC50 [11] | further results |
| --- | --- | --- | --- | --- | --- | --- | --- |
| CCCS(=O)(=O)Nc1ccc(F)c(C(=O)c2c[nH]c3ncc(-c4ccc(Cl)cc4)cc23)c1F [PLX4032, vemurafenib, reference compound] | – | – | – | – | – | – | reduction of tumor mass (A375 xenografts; [14]): 71.9%; tumor growth inhibition (TGI) (A375 xenografts; [14]): 87.4%; IC50 (A375 (BRAF mutation); Homo sapiens, A-375, 72 h, read-out: IC50 on A375 cells): 0.07 µM; anti-tumor activity [1]: no anti-tumor activity; inhibition at 0.1 µM (A375 cells [2]; Homo sapiens, A-375, 504 h, read-out: inhibition of colony formation): 55%; IC50 ([3]; Homo sapiens, 72 h, read-out: IC50 on A375-R cells): 7.34 µM; fold less sensitive, A375-R compared to parental cell line ([3]; IC50 A375-R vs A375): 100 fold; apoptosis (A375-R cells [4]): no effect; anti-tumor activity ([5]; A375-R xenograft, 75 mg/kg/day, 24 doses in total): no anti-tumor activity; average time to relapse after therapy (metastatic melanoma; melanoma patients): ≤ 7 months; apoptosis (A375 cells [6]): 10.4%; effect on cell-cycle distribution (A375 cells [7]): G1-phase cell-cycle arrest; effect on cell-cycle distribution (A375-R cells [8]): no effect; effect on colony formation of A375-R cells (A375-R cells [9]): no inhibitory effect |
| C=C1C(=O)OC2CC3=C[C@@H](C/C(C)=C/C(O)[C@H]12)OC3=O (stereo partly shown) [DETD-3] | > 10 µM | > 10 µM | > 10 µM | > 10 µM | > 10 µM | > 10 µM | – |
| CC(=O)N[C@@H](CS)C(=O)O [NAC, N-acetyl-L-cysteine, reference compound] | – | – | – | – | – | – | effect on A375 cell viability (A375 (BRAF mutation); 5 mM alone): did not affect; effect on A375-R cell viability ([3]; 5 mM alone): did not affect |
| C=C1C(=O)OC2CC3=C[C@@H](C/C(C)=C/C(OC(=O)c4ccc(C)cc4)[C@H]12)OC3=O (stereo partly shown) [DETD-33] | 2.9 ± 0.26 µM | 2.2 ± 0.29 µM | > 10 µM | 4.2 ± 0.09 µM | 5.9 ± 0.2 µM | 6.7 ± 0.22 µM | – |
| CN(C)/N=N/c1[nH]cnc1C(N)=O [dacarbazine] | – | – | – | – | – | – | complete response (metastatic melanoma; metastatic melanoma): less than 5% |
| C=C1C(=O)OC2CC3=C[C@@H](C/C(C)=C/C(OC(C)=O)[C@H]12)OC3=O (stereo partly shown) [DETD-17] | > 10 µM | > 10 µM | > 10 µM | > 10 µM | > 10 µM | > 10 µM | – |
| C=C1C(=O)OC2CC3=C[C@@H](C/C(C)=C/C(OC(=O)C(C)CC)[C@H]12)OC3=O (stereo partly shown) [DETD-13] | > 10 µM | 7.1 ± 0.09 µM | > 10 µM | > 10 µM | > 10 µM | > 10 µM | – |
| C=C1C(=O)OC2CC3=C[C@@H](C/C(C)=C/C(OC(=O)/C(C)=C/CC)[C@H]12)OC3=O (stereo partly shown) [DETD-5] | 4.1 ± 0.15 µM | 4.7 ± 0.03 µM | > 10 µM | 5.8 ± 0.08 µM | 7.8 ± 0.14 µM | > 10 µM | – |
| C=C1C(=O)OC2CC3=C[C@@H](C/C(C)=C/C(OC(=O)c4ccccc4)[C@H]12)OC3=O (stereo partly shown) [DETD-31] | 4.3 ± 0.62 µM | 2.9 ± 0.78 µM | > 10 µM | > 10 µM | > 10 µM | > 10 µM | – |
| C=C(C)C(=O)O[C@H]1CC2=C[C@@H](C/C(C)=C/[C@H]3OC(=O)C(=C)[C@H]13)OC2=O [DET, deoxyelephantopin] | 6 µM and 5.9 µM | 6 ± 0.13 µM | > 10 µM | > 10 µM | > 10 µM | > 10 µM | reduction of tumor mass (A375 xenografts; [16]): 47.5%; tumor growth inhibition (TGI) (A375 xenografts; [16]): 71.0%; inhibition of A375 cell viability (A375 (BRAF mutation); 2 µM, 72 h): 55%; inhibition of colony formation (A375 cells [2]; 1 µM): 38%; inhibition of colony formation (A375 cells [2]; 2.5 µM): 65%; inhibition of colony formation (A375 cells [2]; 5 µM): 91%; inhibition of A375-R cell viability ([3]; 2 µM, 72 h): 65%; tumor growth inhibition (TGI) ([5]; A375-R, 20 mg/kg/every two days, 12 doses in total): 31.2%; apoptosis (A375 cells [6]): ≤ 67.8%; effect on cell-cycle distribution (A375 cells [7]): induced G2/M-phase arrest; increase of ROS level (A375-R cells [12]): more than 2 fold; effect on cell-cycle distribution (A375-R cells [8]): G2/M-phase cell-cycle arrest; effect on colony formation of A375-R cells (A375-R cells [9]): inhibited colony formation; increase of ROS level (A375 cells [13]): more than 2 fold |
| C=C1C(=O)OC2CC3=C[C@@H](C/C(C)=C/C(OC(=O)Cc4ccccc4)[C@H]12)OC3=O (stereo partly shown) [DETD-43] | 3.6 ± 0.25 µM | 7.4 ± 0.48 µM | > 10 µM | 8.7 ± 0.33 µM | 8.2 ± 0.27 µM | > 10 µM | – |
| C=C(CC)C(=O)OC1/C=C(\C)C[C@@H]2C=C(CC3OC(=O)C(=C)[C@@H]13)C(=O)O2 (stereo partly shown) [DETD-19] | > 10 µM | 7.8 ± 0.28 µM | > 10 µM | > 10 µM | > 10 µM | > 10 µM | – |
| C=C1C(=O)OC2CC3=C[C@@H](C/C(C)=C/C(OC(=O)/C=C/C)[C@H]12)OC3=O (stereo partly shown) [DETD-24] | > 10 µM | > 10 µM | > 10 µM | > 10 µM | > 10 µM | > 10 µM | – |

From article PMC4893919 (Molecular cancer therapeutics, 2016)
